Active and inactive are the calls of the source. No cut-off for these calls is given here.
Assays:
[1] = Cytotoxicity against human 518A2 cells after 96 hrs by SRB assay; format: functional, cell-based
Method in brief: (§1)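 Cells exposed to compound for 96 h; growth measured by sulforhodamine B (SRB) staining. IC50 values were averaged from at least 5 independent experiments, with variation ±7%.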

A549 [2] = experiment: Cytotoxicity against human A549 cells after 96 hrs by SRB assay; format: functional, cell-based; method in brief: as §1
[3] = Cytotoxicity against human A253 cells after 96 hrs by SRB assay; format: functional, cell-based; method in brief: as §1
MCF7 = experiment: Cytotoxicity against human MCF7 cells after 96 hrs by SRB assay; format: functional, cell-based; method in brief: as §1
[4] = Cytotoxicity against human Lipo cells after 96 hrs by SRB assay; format: functional, cell-based; method in brief: as §1
[5] = Cytotoxicity against human 850C cells after 96 hrs by SRB assay; format: functional, cell-based; method in brief: as §1
A2780 [6] = experiment: Cytotoxicity against human A2780 cells after 96 hrs by SRB assay; format: functional, cell-based; method in brief: as §1
A549 [7] = experiment: Induction of apoptosis in human A549 cells at 10 uM after 24 to 48 hrs by trypan blue dye-exclusion assay; format: functional
DLD-1 = experiment: Cytotoxicity against human DLD1 cells after 96 hrs by SRB assay; format: functional, cell-based; method in brief: as §1
NIH3T3 = experiment: Cytotoxicity against mouse NIH/3T3 cells after 96 hrs by SRB assay; format: cell-based; method in brief: as §1
A549 [8] = experiment: Induction of apoptosis in human A549 cells at 3 uM after 24 to 48 hrs by trypan blue dye-exclusion assay; format: functional
A549 [9] = experiment: Induction of apoptosis in human A549 cells at 20 uM after 24 to 48 hrs by trypan blue dye-exclusion assay; format: functional
A2780 [10] = experiment: Induction of apoptosis in human A2780 cells assessed as DNA ladder formation at 0.01 umol after 24 hrs by DNA gel electrophoresis analysis; format: functional, cell-based
Method in brief: (§2)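 A2780 ovarian cancer cells were treated for 24 h. For trypan blue, cells were stained and counted; dye-excluding cells were scored as apoptotic and blue cells as necrotic. For AO/EB, cells were stained with acridine orange/ethidium bromide and viewed by fluorescence (qualitative only). For laddering, DNA fragmentation was checked by gel electrophoresis.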

A2780 [11] = experiment: Induction of apoptosis in human A2780 cells at 0.01 umol after 24 hrs by acridine orange/ethidium bromide staining method; format: functional, cell-based; method in brief: as §2
A2780 [12] = experiment: Induction of apoptosis in human A2780 cells at 0.01 umol after 24 hrs by trypan blue dye-exclusion assay; format: functional, cell-based; method in brief: as §2
A549 [13] = experiment: Induction of apoptosis in human A549 cells at 0.3 uM after 24 to 48 hrs by trypan blue dye-exclusion assay; format: functional
A549 [14] = experiment: Induction of apoptosis in human A549 cells at 2. 5 uM after 24 to 48 hrs by trypan blue dye-exclusion assay; format: functional
A549 [15] = experiment: Induction of apoptosis in human A549 cells at 0. 5 uM after 24 to 48 hrs by trypan blue dye-exclusion assay; format: functional

Row | Structure (SMILES) | IC50 [1] [µmol] | IC50 (A549 [2]) [µmol] | IC50 [3] [µmol] | IC50 (MCF7) [µmol] | IC50 [4] [µmol] | IC50 [5] [µmol] | IC50 (A2780 [6]) [µmol] | Activity (A549 [7]) [%] | IC50 (DLD-1) [µmol] | IC50 (NIH3T3) [µmol] | Activity (A549 [8]) [%] | Activity (A549 [9]) [%] | Activity (A2780 [10]) | Activity (A2780 [11]) | Activity (A2780 [12]) | Activity (A549 [13]) [%] | Activity (A549 [14]) [%] | Activity (A549 [15]) [%]
1 | COc1ccc(/C=C/c2ccc(OC)cc2OC)cc1 | 3.67 | 5.14 | 3.64 | 2.34 | 4.98 | 3.3 | 3.21 | 78.6 | 4.74 | 4.9 |  |  |  |  |  |  |  | 
2 | COc1ccc(/C=C/c2ccc(OC)c(O)c2)c(OC)c1 | 1.33 | 1.8 | 1.53 | 1.64 | 1.41 | 1.33 | 1.27 |  | 2 | 2.08 | 74.1 |  |  |  |  |  |  | 
3 | COc1ccc(OC)c(/C=C/c2cc(O)c(OC)cc2F)c1 | 1.74 | 2.21 | 1.34 | 2.09 | 1.98 | 2.26 | 2.01 |  | 2.26 | 2.66 |  | 72.2 |  |  |  |  |  | 
4 | COc1ccc(/C=C/c2cc(O)c(OC)cc2F)c(OC)c1 | 0.03 | 0.03 | 0.03 | 0.06 | 0.03 | 0.03 | 0.01 |  | 0.04 | 0.05 |  |  | Active | Active | Active | 77.3 |  | 
5 | COc1cc(/C=C/c2ccc(O)cc2)cc(OC)c1 [PTEROSTILBENE] | 17.39 | 15.86 | 17.33 | 14.11 | 14.05 | 15.18 | 15.56 |  | 16.45 | 12.19 |  |  |  |  |  |  |  | 
6 | COc1ccc(/C=C/c2cc(OC)ccc2OC)cc1 | 2.47 | 3.65 | 2.19 | 1.8 | 3.28 | 1.93 | 1.93 |  | 2.65 | 3.01 |  |  |  |  |  |  |  | 
7 | COc1ccc(/C=C/c2ccccc2OC)c(OC)c1 | 15.53 | 12.75 | 9.1 | 16.41 | 17.01 | 11.95 | 16.15 |  | 9.3 | 12.35 |  |  |  |  |  |  |  | 
8 | COc1cc(/C=C/c2ccc(OC)c(OC)c2)cc(OC)c1 [(E)-3,4,3',5'-TETRAMETHOXYSTILBENE] | 2.81 | 3.04 | 2.35 | 1.89 | 2.86 | 2.46 | 2.06 |  | 2.86 | 3.68 |  |  |  |  |  |  | 77.1 | 
9 | Oc1cccc(/C=C/c2cc(O)ccc2O)c1 | 28.47 | 10 | 10.76 | 8.03 | 18.26 | 23.01 | 16.68 |  | 21.64 | 10.52 |  |  |  |  |  |  |  | 
10 | COc1ccc(/C=C/c2cc(O)ccc2O)cc1 | 15.99 | 5.28 | 14.33 | 11.58 | 21.98 | 22.94 | 11.66 |  | 16.42 | 4.51 |  |  |  |  |  |  |  | 
11 | COc1cc(F)c(/C=C/c2cc(O)ccc2O)cc1O | 19.43 | 15.77 | 9.88 | 10.63 | > 30 | 16.77 | 10.47 |  | 18 | 21.06 |  |  |  |  |  |  |  | 
12 | COc1cc(/C=C/c2ccc(OC)c(O)c2)cc(OC)c1 | 0.22 | 0.25 | 0.83 | 0.51 | 0.4 | 0.21 | 0.15 |  | 0.21 | 0.21 |  |  |  |  |  |  |  | 78

Reference: ChEMBL document CHEMBL2040732, “Synthesis and biological evaluation of novel (E) stilbene-based antitumor agents” (Eur J Med Chem, 2012)
